The assay deals with T1, Protein deacetylase HDAC6 (Homo sapiens, UniProt Q9UBN7).
T1 sequence (Q9UBN7 whole entry): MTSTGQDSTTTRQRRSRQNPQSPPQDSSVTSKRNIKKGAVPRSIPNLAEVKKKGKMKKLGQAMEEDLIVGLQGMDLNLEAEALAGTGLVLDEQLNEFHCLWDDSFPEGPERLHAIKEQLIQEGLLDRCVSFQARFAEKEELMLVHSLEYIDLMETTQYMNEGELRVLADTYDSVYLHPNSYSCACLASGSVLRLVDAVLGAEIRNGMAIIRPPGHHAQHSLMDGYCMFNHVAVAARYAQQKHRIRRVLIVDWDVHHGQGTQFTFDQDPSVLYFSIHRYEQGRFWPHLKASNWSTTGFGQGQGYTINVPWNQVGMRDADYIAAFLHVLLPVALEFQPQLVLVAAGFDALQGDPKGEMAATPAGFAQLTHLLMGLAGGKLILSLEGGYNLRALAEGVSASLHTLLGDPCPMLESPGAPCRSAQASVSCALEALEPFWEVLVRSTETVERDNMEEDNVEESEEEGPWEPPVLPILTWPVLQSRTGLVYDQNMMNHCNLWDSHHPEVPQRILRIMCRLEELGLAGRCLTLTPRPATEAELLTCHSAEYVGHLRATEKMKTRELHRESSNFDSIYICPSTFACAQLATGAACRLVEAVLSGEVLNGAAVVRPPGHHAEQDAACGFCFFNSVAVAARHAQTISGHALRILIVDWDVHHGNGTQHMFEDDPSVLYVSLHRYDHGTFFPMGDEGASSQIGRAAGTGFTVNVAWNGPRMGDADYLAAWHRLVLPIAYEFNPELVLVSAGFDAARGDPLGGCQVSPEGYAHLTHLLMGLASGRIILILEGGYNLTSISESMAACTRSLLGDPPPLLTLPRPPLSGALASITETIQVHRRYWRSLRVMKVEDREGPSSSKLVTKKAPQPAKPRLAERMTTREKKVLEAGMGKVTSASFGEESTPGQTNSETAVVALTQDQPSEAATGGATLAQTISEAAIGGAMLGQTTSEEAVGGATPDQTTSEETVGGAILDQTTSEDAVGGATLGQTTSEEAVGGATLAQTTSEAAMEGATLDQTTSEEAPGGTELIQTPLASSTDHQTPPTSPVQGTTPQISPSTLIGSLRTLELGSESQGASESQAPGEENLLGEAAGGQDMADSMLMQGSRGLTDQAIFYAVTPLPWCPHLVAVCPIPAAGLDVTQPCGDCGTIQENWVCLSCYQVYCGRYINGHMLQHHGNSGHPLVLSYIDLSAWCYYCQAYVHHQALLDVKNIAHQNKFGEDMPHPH
Put plainly: Inhibition of full length N-terminal GST-tagged human HDAC6 expressed in baculovirus infected Sf9 insect cells using HDAC substrate 3 after 30 mins by fluorescence assay. A digest of the protocol: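 Run by a contract lab. Compound incubated with HDAC enzyme, HDAC substrate, BSA and HDAC buffer, in duplicate, at 37 °C for 30 min. Quenched with HDAC developer, then 15 min at room temperature. Percent activity = (F−Fb)/(Ft−Fb), using blank and solvent-control wells. IC50 from curve fitting.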

Take `CC(C)[C@@H]1NC(=O)[C@]2(C)CSC(=N2)c2csc(n2)CNC(=O)C[C@@H](/C=C/CCSCCS)OC1=O`: the IC50 (usually the midpoint of a concentration-inhibition curve) came to 2800 nM. `CC(C)[C@@H]1NC(=O)[C@]2(C)CSC(=N2)c2csc(n2)CNC(=O)C[C@@H](/C=C/CCC(=O)NO)OC1=O` returned an IC50 of 600 nM.
